Source: ChEMBL document CHEMBL4190409, “New somatostatin-drug conjugates for effective targeting pancreatic cancer” (Bioorg Med Chem, 2018)
Activity calls are given as the source filed them. The rule behind the calls is not given here. Peptide text beside a SMILES is read from it.

Tests used:
PANC-1 [1] = test: Cytotoxicity against human PANC1 cells after 48 hrs by XTT assay; type: functional, cell-based; settings: PANC-1, 48 h
Procedure, shortened: (§1)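 Cells seeded at 5-10 x 10^4 cells/mL and preincubated 24 h, then washed and given fresh medium with a concentration series for 48 h or 72 h. XTT added for a further 2-4 h, absorbance read at 480 and 680 nm. % growth inhibition taken against medium+solvent and solvent-free controls. DMSO final <0.05%. Tetraplicates, each experiment run twice.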

CAPAN-1 [2] = test: Cytotoxicity against human Capan1 cells after 48 hrs by XTT assay; type: functional, cell-based; settings: CAPAN-1, 48 h; procedure, shortened: as §1
PANC-1 [3] = test: Cytotoxicity against human PANC1 cells after 72 hrs by XTT assay; type: functional, cell-based; settings: PANC-1, 72 h; procedure, shortened: as §1
CAPAN-1 [4] = test: Cytotoxicity against human Capan1 cells after 72 hrs by XTT assay; type: functional, cell-based; settings: CAPAN-1, 72 h; procedure, shortened: as §1
[5] = Half life in IMDM culture medium by LC-MS analysis; type: physicochemical
Procedure, shortened: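 Conjugate stock (10 µl) added to 1 ml IMDM (DME-based, 20% bovine serum) at 37°C. Aliquots taken at 1, 3, 6, 24, 48, 72 and 96 h, quenched with 2.5 vol ethanol, centrifuged, filtered and analysed by LC-MS. At least three measurements.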

[6] = target: T1, Somatostatin receptor type 1 (Homo sapiens, UniProt P30872); test: Drug uptake in HEK293 cells co-expressing SSTR1 (unknown origin) and RFP assessed as SSTR1-mediated drug accumulation by measuring mean fluorescence intensity measured after 30 mins by fluorescence microscopic analysis (reference value: 1.1); type: ADME, cell-based; settings: hek293, 0.5 h
T1 sequence (P30872 whole entry): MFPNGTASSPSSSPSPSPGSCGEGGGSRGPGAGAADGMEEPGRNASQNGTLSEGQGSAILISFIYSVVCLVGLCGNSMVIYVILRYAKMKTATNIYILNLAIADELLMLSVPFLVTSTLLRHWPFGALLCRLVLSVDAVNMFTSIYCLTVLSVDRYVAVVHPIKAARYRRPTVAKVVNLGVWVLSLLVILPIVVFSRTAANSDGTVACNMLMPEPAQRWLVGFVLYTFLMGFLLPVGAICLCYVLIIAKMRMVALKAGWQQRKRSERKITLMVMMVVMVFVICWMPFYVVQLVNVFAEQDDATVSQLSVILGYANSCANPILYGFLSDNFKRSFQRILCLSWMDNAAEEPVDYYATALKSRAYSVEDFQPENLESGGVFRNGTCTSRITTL

[7] = target: T2, Somatostatin receptor type 2 (Homo sapiens, UniProt P30874); test: Agonist activity at SSTR2 (unknown origin) expressed in HEK293 cells assessed as inhibition of forskolin-induced CRE promoter activity at 10 to 1000 nM by luciferase reporter gene assay; type: functional, cell-based
T2 sequence (P30874 whole entry): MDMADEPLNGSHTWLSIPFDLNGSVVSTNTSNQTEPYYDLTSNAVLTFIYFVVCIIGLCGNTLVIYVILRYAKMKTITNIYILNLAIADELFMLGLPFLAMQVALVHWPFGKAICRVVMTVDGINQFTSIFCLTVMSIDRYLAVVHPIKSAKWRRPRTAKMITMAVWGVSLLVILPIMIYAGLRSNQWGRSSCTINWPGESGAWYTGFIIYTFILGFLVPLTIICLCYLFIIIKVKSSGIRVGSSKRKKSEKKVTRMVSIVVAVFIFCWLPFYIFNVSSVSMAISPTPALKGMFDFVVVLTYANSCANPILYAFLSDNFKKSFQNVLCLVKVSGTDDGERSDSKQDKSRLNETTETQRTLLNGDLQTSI
Procedure, shortened: (§2)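 HEK-293 cells (70,000/well) co-transfected via JetPei with CRE-luciferase reporter, β-galactosidase construct and one SSTR subtype vector (empty pcDNA3.1 control). After 1 day, treated with 10 µM forskolin alone or with peptide. Luminescence read relative to forskolin alone and normalized to β-galactosidase (ONPG). Triplicates, representative of three experiments.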

[8] = target: T3, Somatostatin receptor type 4 (Homo sapiens, UniProt P31391); test: Drug uptake in HEK293 cells co-expressing SSTR4 (unknown origin) and RFP assessed as SSTR4-mediated drug accumulation by measuring mean fluorescence intensity at 400 nM measured after 15 mins in presence of SSTR2 agonist octreotide by fluorescence assay; type: cell-based; settings: hek293, 0.25 h, 0.4 µM
T3 sequence (P31391 whole entry): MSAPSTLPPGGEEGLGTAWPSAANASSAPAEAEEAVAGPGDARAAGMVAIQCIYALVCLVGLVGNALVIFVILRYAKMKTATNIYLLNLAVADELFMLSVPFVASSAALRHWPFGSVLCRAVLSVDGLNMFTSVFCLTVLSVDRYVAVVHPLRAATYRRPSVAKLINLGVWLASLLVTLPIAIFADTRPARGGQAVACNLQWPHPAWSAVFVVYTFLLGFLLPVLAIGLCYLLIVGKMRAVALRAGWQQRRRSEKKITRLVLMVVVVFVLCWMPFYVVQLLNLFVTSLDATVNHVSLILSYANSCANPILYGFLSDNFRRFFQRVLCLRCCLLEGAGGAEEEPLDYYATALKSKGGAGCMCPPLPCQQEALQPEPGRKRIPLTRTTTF
Procedure, shortened: (§3)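 FITC-peptide at 400 nM then added for 15 min. FITC/RFP fluorescence imaged; mean fluorescence intensity of FITC+ cells quantified (n = 10), representative of three experiments.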

[9] = target: T4, Somatostatin receptor type 3 (Homo sapiens, UniProt P32745); test: Agonist activity at SSTR3 (unknown origin) expressed in HEK293 cells assessed as inhibition of forskolin-induced CRE promoter activity at 10 to 1000 nM by luciferase reporter gene assay; type: functional, cell-based; procedure, shortened: as §2
T4 sequence (P32745 whole entry): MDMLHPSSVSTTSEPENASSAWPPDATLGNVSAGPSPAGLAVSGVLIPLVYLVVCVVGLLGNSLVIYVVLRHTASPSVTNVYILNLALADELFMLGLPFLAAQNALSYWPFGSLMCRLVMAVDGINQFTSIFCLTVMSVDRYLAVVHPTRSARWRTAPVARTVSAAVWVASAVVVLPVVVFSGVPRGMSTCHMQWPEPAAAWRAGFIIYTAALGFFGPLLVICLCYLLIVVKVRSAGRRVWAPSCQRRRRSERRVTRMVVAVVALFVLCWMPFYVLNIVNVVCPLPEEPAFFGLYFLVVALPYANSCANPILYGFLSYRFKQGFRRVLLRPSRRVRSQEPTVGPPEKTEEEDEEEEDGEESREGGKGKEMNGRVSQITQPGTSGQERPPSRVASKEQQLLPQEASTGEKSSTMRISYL

[10] = target: T2, Somatostatin receptor type 2; test: Drug uptake in HEK293 cells co-expressing SSTR2 (unknown origin) and RFP assessed as SSTR2-mediated drug accumulation by measuring mean fluorescence intensity measured after 30 mins by fluorescence microscopic analysis (reference value: 1.1); type: ADME, cell-based; settings: hek293, 0.5 h
[11] = target: T3, Somatostatin receptor type 4; test: Drug uptake in HEK293 cells co-expressing SSTR4 (unknown origin) and RFP assessed as SSTR4-mediated drug accumulation by measuring mean fluorescence intensity measured after 30 mins by fluorescence microscopic analysis (reference value: 1.1); type: ADME, cell-based; settings: hek293, 0.5 h
[12] = target: T2, Somatostatin receptor type 2; test: Drug uptake in HEK293 cells co-expressing SSTR2 (unknown origin) and RFP assessed as SSTR2-mediated drug accumulation by measuring mean fluorescence intensity at 400 nM measured after 15 mins in presence of SSTR2 agonist octreotide by fluorescence assay; type: cell-based; settings: hek293, 0.25 h, 0.4 µM; procedure, shortened: as §3
[13] = target: T1, Somatostatin receptor type 1; test: Agonist activity at SSTR1 (unknown origin) expressed in HEK293 cells assessed as inhibition of forskolin-induced CRE promoter activity at 10 to 1000 nM by luciferase reporter gene assay; type: functional, cell-based; procedure, shortened: as §2
[14] = target: T3, Somatostatin receptor type 4; test: Agonist activity at SSTR4 (unknown origin) expressed in HEK293 cells assessed as inhibition of forskolin-induced CRE promoter activity at 10 to 1000 nM by luciferase reporter gene assay; type: functional, cell-based; procedure, shortened: as §2
[15] = target: T4, Somatostatin receptor type 3; test: Drug uptake in HEK293 cells co-expressing SSTR3 (unknown origin) and RFP assessed as SSTR3-mediated drug accumulation by measuring mean fluorescence intensity measured after 30 mins by fluorescence microscopic analysis (reference value: 1.1); type: ADME, cell-based; settings: hek293, 0.5 h
[16] = target: T5, Somatostatin receptor type 5 (Homo sapiens, UniProt P35346); test: Drug uptake in HEK293 cells co-expressing SSTR5 (unknown origin) and RFP assessed as SSTR5-mediated drug accumulation by measuring mean fluorescence intensity measured after 30 mins by fluorescence microscopic analysis (reference value: 1.1); type: ADME, cell-based; settings: hek293, 0.5 h
T5 sequence (P35346 whole entry): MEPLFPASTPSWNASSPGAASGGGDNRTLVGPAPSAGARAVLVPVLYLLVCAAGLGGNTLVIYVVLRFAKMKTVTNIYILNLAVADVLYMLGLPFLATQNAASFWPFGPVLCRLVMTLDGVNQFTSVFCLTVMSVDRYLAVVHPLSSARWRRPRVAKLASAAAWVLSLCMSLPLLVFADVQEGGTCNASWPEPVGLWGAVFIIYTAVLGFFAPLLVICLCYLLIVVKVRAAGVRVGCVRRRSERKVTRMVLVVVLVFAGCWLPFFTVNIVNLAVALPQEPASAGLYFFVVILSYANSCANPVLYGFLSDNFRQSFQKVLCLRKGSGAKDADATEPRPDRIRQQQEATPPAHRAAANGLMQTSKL

[17] = target: T5, Somatostatin receptor type 5; test: Agonist activity at SSTR5 (unknown origin) expressed in HEK293 cells assessed as inhibition of forskolin-induced CRE promoter activity at 10 to 1000 nM by luciferase reporter gene assay; type: functional, cell-based; procedure, shortened: as §2
[18] = Drug uptake in pancreas of athymic nude mouse xenografted with human PANC1 cells at 120 mg/kg, iv measured after 24 hrs by fluorescent microscopic analysis; type: ADME, organism-based; settings: in vivo
Procedure, shortened: (§4)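 Five-week-old athymic nude mice inoculated subcutaneously in the dorsal left side with Panc-1 cells. When tumours reached 100 mm3, FITC-labelled peptide or peptide–CPT conjugate was given intravenously at 120 mg/kg as a single dose. At 24 h, tumour, spleen, pancreas, kidney and liver were excised and fluorescence was imaged by microscopy with a CCD camera.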

[19] = Drug uptake in tumor of athymic nude mouse xenografted with human PANC1 cells at 120 mg/kg, iv measured after 24 hrs by fluorescent microscopic analysis; type: ADME, organism-based, Neoplasm; settings: in vivo; procedure, shortened: as §4
[20] = Drug uptake in kidney of athymic nude mouse xenografted with human PANC1 cells at 120 mg/kg, iv measured after 24 hrs by fluorescent microscopic analysis; type: ADME, organism-based; settings: in vivo; procedure, shortened: as §4

| Structure (SMILES) | IC50 (PANC-1 [1]) | IC50 (CAPAN-1 [2]) | IC50 (PANC-1 [3]) | IC50 (CAPAN-1 [4]) | half-life [5] | also measured |
| --- | --- | --- | --- | --- | --- | --- |
| COc1cc(C2c3[nH]c4ccccc4c3CC3COC(=O)N32)cc(OC)c1OC(=O)NCCCC(=O)N[C@H](Cc1ccccc1)C(=O)N[C@H]1CSSCCN(CC(N)=O)C(=O)[C@H](Cc2ccccc2)NC(=O)[C@H]([C@@H](C)O)NC(=O)[C@H](CCCCN)NC(=O)[C@H](Cc2c[nH]c3ccccc23)NC(=O)[C@@H](Cc2c[nH]c3ccccc23)NC(=O)[C@H](Cc2ccccc2)NC1=O (stereo partly drawn) | 2980 nM | 250 nM | 2130 nM | 90 nM | 5 h | – |
| COc1cc(C2c3[nH]c4ccccc4c3CC3COC(=O)N32)cc(OC)c1OC(=O)NCCCC(=O)N[C@H](Cc1ccccc1)C(=O)N[C@@H](CCCNC(=N)N)C(=O)N[C@H]1CSSCCN(CC(N)=O)C(=O)[C@H](Cc2ccccc2)NC(=O)[C@H]([C@@H](C)O)NC(=O)[C@H](CCCCN)NC(=O)[C@@H](Cc2c[nH]c3ccccc23)NC(=O)[C@H](Cc2ccccc2)NC1=O (stereo partly drawn) | 270 nM | 1470 nM | 140 nM | 1430 nM | 3 h | – |
| COc1cc(/C=C\c2ccc(ON[C@H](Cc3ccccc3)C(=O)N[C@@H](CCCNC(=N)N)C(=O)N[C@H]3CSSCCN(CC(N)=O)C(=O)[C@H](Cc4ccccc4)NC(=O)[C@H]([C@@H](C)O)NC(=O)[C@H](CCCCN)NC(=O)[C@@H](Cc4c[nH]c5ccccc45)NC(=O)[C@H](Cc4ccccc4)NC3=O)c(OC(=O)NCCCC(C)=O)c2)cc(OC)c1OC | 1720 nM | 670 nM | 1170 nM | 520 nM | 15 h | – |
| C[C@@H](O)[C@@H]1NC(=O)[C@H](CCCCN)NC(=O)[C@H](Cc2c[nH]c3ccccc23)NC(=O)[C@@H](Cc2c[nH]c3ccccc23)NC(=O)[C@H](Cc2ccccc2)NC(=O)[C@@H](NC(=O)[C@@H](Cc2ccccc2)NC(=O)CCCNC(=S)Nc2ccc(-c3c4ccc(=O)cc-4oc4cc(O)ccc34)c(C(=O)O)c2)CSSCCN(CC(N)=O)C(=O)[C@H](Cc2ccccc2)NC1=O | – | – | – | – | – | Flu intensity [6]: 0.9; inhibition [7]: Active; Flu intensity [8]: 21.1; inhibition [9]: Active; Flu intensity [10]: 6.7; Flu intensity [11]: 32.4; Flu intensity [12]: 0.9; inhibition [13]: inactive; inhibition [14]: Active; Flu intensity [15]: 42.1; Flu intensity [16]: 48.8; inhibition [17]: Active |
| CC[C@@]1(O)C(=O)OCc2c1cc1n(c2=O)Cc2cc3ccccc3nc2-1 [CAMPTOTHECIN] | 180 nM | – | 90 nM | 210 nM | – | – |
| C[C@@H](O)[C@@H]1NC(=O)[C@H](CCCCN)NC(=O)[C@@H](Cc2c[nH]c3ccccc23)NC(=O)[C@H](Cc2ccccc2)NC(=O)[C@@H](NC(=O)[C@H](CCCNC(=N)N)NC(=O)[C@H](N)Cc2ccccc2)CSSCCN(CC(N)=O)C(=O)[C@H](Cc2ccccc2)NC1=O (HELM PEPTIDE1{[dF].R.C.F.[dW].K.T.F.[O=C(CN(CCS[*:3])[*:1])[*:2]].[am]}$PEPTIDE1,PEPTIDE1,3:R3-9:R3$$$V2.0) | > 50000 nM | > 50000 nM | > 50000 nM | > 50000 nM | – | – |
| COc1ccc(/C=C\c2cc(OC)c(OC)c(OC)c2)cc1OC(=O)NCCCC(=O)N[C@H](Cc1ccccc1)C(=O)N[C@H]1CSSCCN(CC(N)=O)C(=O)[C@H](Cc2ccccc2)NC(=O)[C@H]([C@@H](C)O)NC(=O)[C@H](CCCCN)NC(=O)[C@H](Cc2c[nH]c3ccccc23)NC(=O)[C@@H](Cc2c[nH]c3ccccc23)NC(=O)[C@H](Cc2ccccc2)NC1=O | 2670 nM | 2560 nM | 1190 nM | 2090 nM | 18 h | – |
| COc1cc([C@@H]2c3[nH]c4ccccc4c3C[C@H]3COC(=O)N32)cc(OC)c1O | – | 1570 nM | 610 nM | 1230 nM | – | – |
| C[C@@H](O)[C@@H]1NC(=O)[C@H](CCCCN)NC(=O)[C@@H](Cc2c[nH]c3ccccc23)NC(=O)[C@H](Cc2ccccc2)NC(=O)[C@@H](NC(=O)[C@H](CCCNC(=N)N)NC(=O)[C@@H](Cc2ccccc2)NC(=O)CCCNC(=S)Nc2ccc(-c3c4ccc(=O)cc-4oc4cc(O)ccc34)c(C(=O)O)c2)CSSCCN(CC(N)=O)C(=O)[C@H](Cc2ccccc2)NC1=O | – | – | – | – | – | Drug uptake [18]: Not Active; inhibition [7]: Active; inhibition [9]: Active; inhibition [13]: inactive; Drug uptake [19]: Active; Drug uptake [20]: Active; inhibition [14]: Active; inhibition [17]: Active |
| COc1ccc(/C=C\c2cc(OC)c(OC)c(OC)c2)cc1O [COMBRETASTATIN A4] | – | 840 nM | 160 nM | – | – | – |
| C[C@@H](O)[C@@H]1NC(=O)[C@H](CCCCN)NC(=O)[C@@H](Cc2c[nH]c3ccccc23)NC(=O)[C@H](Cc2ccccc2)NC(=O)[C@@H](NC(=O)[C@H](N)Cc2ccccc2)CSSC[C@@H](C(=O)N[C@H](CO)[C@@H](C)O)NC1=O | – | – | – | – | – | inhibition [7]: Active; inhibition [9]: Active |
| C[C@@H](O)[C@@H]1NC(=O)[C@H](CCCCN)NC(=O)[C@H](Cc2c[nH]c3ccccc23)NC(=O)[C@@H](Cc2c[nH]c3ccccc23)NC(=O)[C@H](Cc2ccccc2)NC(=O)[C@@H](NC(=O)[C@H](N)Cc2ccccc2)CSSCCN(CC(N)=O)C(=O)[C@H](Cc2ccccc2)NC1=O | > 50000 nM | > 50000 nM | > 50000 nM | > 50000 nM | – | – |
